According to ChEMBL document CHEMBL4616723, “Discovery of Antibacterials That Inhibit Bacterial RNA Polymerase Interactions with Sigma Factors” (J Med Chem, 2020):
Values after ≈ are worked out from the molar mass of the structure shown. Active and inactive are the calls of the source. The calls are words filed in the database; no cut-off is given here.

Tests used:
Streptococcus pneumoniae [1] = experiment: Antibacterial activity against Streptococcus pneumoniae ATCC 49619 after 16 to 20 hrs by CLSI based-broth microdilution method; type: functional
Enterococcus faecalis = experiment: Antibacterial activity against Enterococcus faecalis ATCC 19433 after 20 hrs by CLSI based-broth microdilution method; type: functional; details: ATCC 19433, 20 h
Staphylococcus aureus [2] = experiment: Antibacterial activity against Staphylococcus aureus ATCC 25923 after 20 hrs by CLSI based-broth microdilution method; type: functional; details: ATCC 25923, 20 h
Staphylococcus aureus [3] = experiment: Antibacterial activity against Staphylococcus aureus ATCC 29213 after 20 hrs by CLSI based-broth microdilution method; type: functional; details: ATCC 29213, 20 h
[4] = test system: Staphylococcus epidermidis; experiment: Antibacterial activity against Staphylococcus epidermidis ATCC 12228 after 20 hrs by CLSI based-broth microdilution method; type: functional; details: ATCC 12228, 20 h
[5] = test system: Staphylococcus saprophyticus; experiment: Antibacterial activity against Staphylococcus saprophyticus ATCC 15305 after 20 hrs by CLSI based-broth microdilution method; type: functional; details: subsp. saprophyticus ATCC 15305, 20 h
Streptococcus pyogenes = experiment: Antibacterial activity against Streptococcus pyogenes ATCC 19615 after 20 hrs by CLSI based-broth microdilution method; type: functional; details: ATCC 19615, 20 h
Streptococcus agalactiae = experiment: Antibacterial activity against Streptococcus agalactiae ATCC 12386 after 20 hrs by CLSI based-broth microdilution method; type: functional; details: ATCC 12386, 20 h
HepG2 = experiment: Cytotoxicity against human HepG2 cells after 48 to 72 hrs by MTT assay; type: cell-based
A549 = experiment: Cytotoxicity against human A549 cells after 48 to 72 hrs by MTT assay; type: cell-based
[6] = Therapeutic index, ratio of CC50 for human HepG2 cells to MIC for Streptococcus pneumoniae ATCC 49619; type: toxicity; details: read-out: TI
[7] = Therapeutic index, ratio of CC50 for human A549 cells to MIC for Streptococcus pneumoniae ATCC 49619; type: toxicity; details: read-out: TI
[8] = Haemolytic activity in human erythrocytes at 0.1 to 10 ug/ml relative to control; type: ADME, cell-based, Erythrocyte; details: read-out: Activity
Summary of the method: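 Human erythrocytes washed in 150 mM NaCl, resuspended in PBS pH 7.4 (2% blood); compound at final 0.1, 1 and 10 μg/mL (0.5% DMSO) for 45 min at 37 °C, n = 6; spun at 500g, 4 °C; supernatant absorbance read at 540 nm; 1% Triton X-100 as positive and PBS as negative control; % lysis calculated.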

[9] = Apparent permeability across apical to basolateral membrane in human Caco2 cells at 10 ug/ml by LC-MS/MS analysis; type: ADME, cell-based; details: Caco-2
Summary of the method: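 Caco-2 monolayers grown 21–28 days on Transwell polycarbonate membranes, TEER ≥165 Ω cm2; preincubated 20 min at 37 °C in transport buffer; apical-to-basolateral transport only, pH 7.4 on both sides; receiver sampled over time under sink conditions; concentrations measured by LC–MS/MS.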

[10] = Inhibition of Escherichia coli RNAP/sigma-70 protein-protein interaction assessed as reduction in RNA synthesis preincubated for 10 mins followed by sigma-70/DNA template/AGU/ApU/alpha [32P]GTP addition and measured after 10 mins by phosphorimaging analysis
Staphylococcus aureus [11] = experiment: Effect on total RNA level in Staphylococcus aureus ATCC 29213 at 1/4 to 1/8 times MIC by fluorimetric method; type: functional
Klebsiella pneumoniae = experiment: Antibacterial activity against Klebsiella pneumoniae ATCC 700603 after 20 hrs by CLSI based-broth microdilution method; type: functional; details: ATCC 700603, 20 h
Acinetobacter baumannii = experiment: Antibacterial activity against Acinetobacter baumannii ATCC 19606 after 20 hrs by CLSI based-broth microdilution method; type: functional; details: ATCC 19606 = CIP 70.34 = JCM 6841, 20 h
Pseudomonas aeruginosa = experiment: Antibacterial activity against Pseudomonas aeruginosa ATCC 27853 after 20 hrs by CLSI based-broth microdilution method; type: functional; details: ATCC 27853, 20 h
Enterobacter cloacae = experiment: Antibacterial activity against Enterobacter cloacae ATCC 13047 after 20 hrs by CLSI based-broth microdilution method; type: functional; details: subsp. cloacae ATCC 13047, 20 h
Escherichia coli = experiment: Antibacterial activity against Escherichia coli ATCC 25922 after 20 hrs by CLSI based-broth microdilution method; type: functional; details: ATCC 25922, 20 h
[12] = Inhibition of N-terminal SmBiT-fused Bacillus subtilis RNAP subunit beta' CH region expressed in Escherichia coli BL21(DE3)pLysS interaction with C- terminal LgBiT-fused Bacillus subtilis RNA polymerase sigma factor SigA expressed in Escherichia coli BL21(DE3)pLysS preincubated for 10 mins followed by RNA polymerase sigma factor SigA addition and measured after 10 mins by nano-glo luciferase assay
Summary of the method: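 Split-luciferase complementation in PBS: N-SmBiT-CH (2.5 μM stock) mixed with compound at desired concentrations, 10 min at 37 °C. C-LgBiT-σA (2.5 μM stock) then added, another 10 min at 37 °C. Equal volume of Nano-Glo substrate added and luminescence read. No-drug control included. Run in triplicate with technical repeats.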

Streptococcus pneumoniae [13] = experiment: Antibacterial activity against Streptococcus pneumoniae ATCC 49619 after 20 hrs by CLSI based-broth microdilution method; type: functional; details: ATCC 49619, 20 h
Streptococcus pneumoniae [14] = experiment: Antibacterial activity against Streptococcus pneumoniae ATCC 49619 assessed as reduction in pneumolysin release at 0.25 to 0.5 times MIC incubated for 16 to 20 hrs by Western blot analysis; type: functional, organism-based
Summary of the method: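 Overnight static culture in brain–heart infusion broth, with or without serially diluted compound; rifampicin and ceftriaxone controls at twofold dilutions from 2 to 0.002 μg/mL; untreated control. […] Western blot probed with rabbit polyclonal anti-pneumolysin (1:1000) and HRP anti-rabbit secondary, ECL chemiluminescence; band intensity normalized to untreated control.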

Row | MIC (Streptococcus pneumoniae [13]) | Compound | MIC (Enterococcus faecalis) | MIC (Staphylococcus aureus [2]) | MIC (Staphylococcus aureus [3]) | MIC [4] | MIC [5] | MIC (Streptococcus pyogenes) | MIC (Streptococcus agalactiae) | CC50 (HepG2) | CC50 (A549) | selectivity ratio [6] | selectivity ratio [7] | MIC (Klebsiella pneumoniae) | MIC (Acinetobacter baumannii) | MIC (Pseudomonas aeruginosa) | MIC (Enterobacter cloacae) | MIC (Escherichia coli) | IC50 [12] | further results
1 |  | O=C(O)c1ccccc1C(=O)c1ccc(Sc2ccc(Cl)c(Cl)c2)c([N+](=O)[O-])c1 | 32 µg/mL (≈ 71.4 µM) | 16 µg/mL (≈ 35.7 µM) | 16 µg/mL (≈ 35.7 µM) | 16 µg/mL (≈ 35.7 µM) | 32 µg/mL (≈ 71.4 µM) | 16 µg/mL (≈ 35.7 µM) | 16 µg/mL (≈ 35.7 µM) | 63.8 µM | 76.7 µM | 7 | 9 | > 256 µg/mL | > 256 µg/mL | > 256 µg/mL | > 256 µg/mL | > 256 µg/mL |  | MIC (Streptococcus pneumoniae [1]): 8 µg/mL (≈ 17.8 µM); hemolysis [8]: < 10%; Papp A→B at 10 ug/ml [9]: 35 ×10⁻⁶ cm/s; IC50 [10]: 20.4 µM; MIC (Staphylococcus aureus [11]): > 256 µg/mL
2 |  | O=C(O)c1cccc(NCc2ccc(Sc3ccc(Cl)c(Cl)c3)c([N+](=O)[O-])c2)c1 | 8 µg/mL (≈ 17.8 µM) | 8 µg/mL (≈ 17.8 µM) | 8 µg/mL (≈ 17.8 µM) | 8 µg/mL (≈ 17.8 µM) | 8 µg/mL (≈ 17.8 µM) | 8 µg/mL (≈ 17.8 µM) | 8 µg/mL (≈ 17.8 µM) |  |  |  |  | > 256 µg/mL | > 256 µg/mL | > 256 µg/mL | > 256 µg/mL | > 256 µg/mL | 42.9 µM | 
3 | 4 µg/mL (≈ 7.57 µM) | O=C(O)c1ccc(Br)c(NCc2ccc(Sc3ccc(Cl)c(Cl)c3)c([N+](=O)[O-])c2)c1 |  |  |  |  |  |  |  | 92.6 µM | 67.7 µM | 24 | 18 | > 256 µg/mL | > 256 µg/mL | > 256 µg/mL | > 256 µg/mL | > 256 µg/mL |  | 
4 |  | O=C(O)c1c(Cl)cccc1NCc1ccc(Sc2ccc(Cl)c(Cl)c2)c([N+](=O)[O-])c1 | 8 µg/mL (≈ 16.5 µM) | 8 µg/mL (≈ 16.5 µM) | 8 µg/mL (≈ 16.5 µM) | 4 µg/mL (≈ 8.27 µM) | 8 µg/mL (≈ 16.5 µM) | 2 µg/mL (≈ 4.13 µM) | 4 µg/mL (≈ 8.27 µM) | 97.7 µM | 93.3 µM | 12 | 11 | > 256 µg/mL | > 256 µg/mL | > 256 µg/mL | > 256 µg/mL | > 256 µg/mL | 25.1 µM | 
5 |  | CO/N=C(\C(=O)N[C@@H]1C(=O)N2C(C(=O)O)=C(CSc3nc(=O)c(O)nn3C)CS[C@H]12)c1csc(N)n1 |  |  |  |  |  |  |  |  |  |  |  |  |  |  |  |  |  | Activity (Streptococcus pneumoniae [14]): inactive
6 |  | Nc1ccc(Sc2ccc(C(=O)c3ccccc3C(=O)O)cc2[N+](=O)[O-])cc1 |  |  |  |  |  |  |  |  |  |  |  | > 256 µg/mL | > 256 µg/mL | > 256 µg/mL | > 256 µg/mL | > 256 µg/mL |  | MIC (Streptococcus pneumoniae [1]): 128 µg/mL (≈ 325 µM)
7 | > 256 µg/mL | Nc1ccccc1Nc1ccc(C(=O)c2ccccc2C(=O)O)cc1[N+](=O)[O-] |  |  |  |  |  |  |  |  |  |  |  | > 256 µg/mL | > 256 µg/mL | > 256 µg/mL | > 256 µg/mL | > 256 µg/mL |  | 
8 | 32 µg/mL (≈ 78.5 µM) | Cc1ccc(Sc2ccc(C(=O)c3ccccc3C(=O)O)cc2[N+](=O)[O-])c(C)c1 |  |  |  |  |  |  |  |  |  |  |  | > 256 µg/mL | > 256 µg/mL | > 256 µg/mL | > 256 µg/mL | > 256 µg/mL |  | 

Row | Compound | MIC (Streptococcus pneumoniae [13]) | MIC (Enterococcus faecalis) | MIC (Staphylococcus aureus [2]) | MIC (Staphylococcus aureus [3]) | MIC [4] | MIC [5] | MIC (Streptococcus pyogenes) | MIC (Streptococcus agalactiae) | CC50 (HepG2) | CC50 (A549) | selectivity ratio [6] | selectivity ratio [7] | MIC (Klebsiella pneumoniae) | MIC (Acinetobacter baumannii) | MIC (Pseudomonas aeruginosa) | MIC (Enterobacter cloacae) | MIC (Escherichia coli) | IC50 [12] | further results
9 | O=C(O)c1ccccc1C(=O)c1ccc(Sc2ccc(Cl)c(Cl)c2)cc1 | 16 µg/mL (≈ 39.7 µM) |  |  |  |  |  |  |  |  |  |  |  | > 256 µg/mL | > 256 µg/mL | > 256 µg/mL | > 256 µg/mL | > 256 µg/mL | 67 µM | 
